Experimental data taken from ChEMBL document CHEMBL4619779, “Tideglusib and Its Analogues As Inhibitors of Staphylococcus aureus SrtA” (J Med Chem, 2020).
≈ marks a conversion by molar mass, not a printed value. Calls of active or inactive are those of the source. No cut-off for these calls is given here.

Experiments:
[1] = Solubility in PBS in presence of 1% DMSO by LC/MS analysis; format: physicochemical; settings: PBS with 1% DMSO
[2] = molecular target: T1, Sortase A (Staphylococcus aureus, UniProt Q9S446, DELTAN24); assay: Inhibition of Staphylococcus aureus SrtA delta N24 mutant expressed in Escherichia coli BL21 (DE3) assessed as reduction in IsdA (64 to 323 residues) transpeptidation incubated for 20 mins by SDS-PAGE analysis
Procedure, shortened: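 His-tagged SrtAΔN24 (100 µg) was preincubated 20 min at rt with compound (1–25 µM) in 50 mM Tris-HCl pH 7.5, 150 mM NaCl, 5 mM CaCl2. IsdA64-323 (150 µg) and 3 mM Gly3 were then added for 1.5 hr at 37 °C. […] Three independent experiments.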

[3] = tested on: Sortase A (Staphylococcus aureus), Q9S446 [UNDEFINED MUTATION]; assay: Inhibition of Staphylococcus aureus SrtA delta N24 mutant expressed in Escherichia coli BL21 (DE3) using Abz-LPATG-Dnp substrate incubated for 20 mins in presence of 0.01% v/v Triton X-100 by FRET-based assay
[4] = tested on: Sortase A (Staphylococcus aureus), Q9S446 [UNDEFINED MUTATION]; assay: Binding affinity to Staphylococcus aureus SrtA delta N24 mutant expressed in Escherichia coli BL21 (DE3 assessed as attenuation of NMR signals by CPMG-NMR analysis
Procedure, shortened: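 NMR titration in 20 mM sodium phosphate pH 7.4, 100 mM NaCl, 2% DMSO, at 25 °C on a 600 MHz spectrometer with a cryoprobe.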

[5] = tested on: Sortase A (Staphylococcus aureus), Q9S446 [UNDEFINED MUTATION]; assay: Effect on structural folding of Staphylococcus aureus SrtA delta N24 mutant expressed in Escherichia coli BL21 (DE3 assessed as induction of gross structural perturbations by CD spectroscopy
Procedure, shortened: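 SrtAΔN24 at 10 µM was incubated with compound dissolved in methanol, and CD spectra were recorded. Two independent experiments.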

[6] = molecular target: T1, Sortase A; assay: Inhibition of Staphylococcus aureus SrtA delta N24 mutant expressed in Escherichia coli BL21 (DE3) using Abz-LPATG-Dnp substrate incubated for 20 mins by FRET-based assay
Procedure, shortened: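 His-tagged SrtAΔN24 (1 µM) was preincubated 20 min at rt with compound (0.2–100 µM) in 50 mM Tris-HCl pH 7.5, 150 mM NaCl, 5 mM CaCl2. Abz-LPATG-Dnp was added at 10 µM and fluorescence (ex 309 / em 420 nm) was read each minute for 20 min. IC50 came from a sigmoidal fit. Technical triplicates, three independent experiments.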

[7] = tested on: Staphylococcus aureus; assay: Antibiofilm activity against Staphylococcus aureus subsp. aureus str. Newman assessed as reduction in biofilm biomass at 25 to 100 uM incubated for 18 hrs by Crystal violet staining assay; format: functional, organism-based
Procedure, shortened: (§1)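 Overnight culture diluted 1:100 in TSB, plated in quadruplicate with inhibitor, and held static at 37 °C for 18 hr. Wells rinsed with PBS, and the dried, fixed biofilm stained with 0.1% crystal violet for 15 min. Stain dissolved in 30% acetic acid and absorbance read at 595 nm. Three independent experiments.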

[8] = tested on: Sortase A (Staphylococcus aureus), Q9S446 [UNDEFINED MUTATION]; assay: Inhibition of SrtA delta N24 mutant in Staphylococcus aureus subsp. aureus str. Newman reduction in abundance of anchored SpA by FITC-labeled human IgG fluorescence based assay
Procedure, shortened: (§2)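 Newman wild type and ΔsrtA were diluted 1:1000 in TSB and grown at 37 °C with inhibitor until A600 reached 1.0. Cells were PBS-washed, labelled with FITC-human IgG for 30 min at rt, and washed again before fluorescence was read. Triplicate wells, three independent experiments, unpaired two-tailed t-test.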

[9] = tested on: Sortase A (Staphylococcus aureus), Q9S446 [UNDEFINED MUTATION]; assay: Time dependent inhibition of Staphylococcus aureus SrtA delta N24 mutant expressed in Escherichia coli BL21 (DE3) assessed as reduction in IsdA (64 to 323 residues) transpeptidation by SDS-PAGE analysis
[10] = tested on: Sortase A (Staphylococcus aureus), Q9S446 [UNDEFINED MUTATION]; assay: Reversible inhibition of Staphylococcus aureus SrtA delta N24 mutant expressed in Escherichia coli BL21 (DE3) assessed as reduction in IsdA (64 to 323 residues) transpeptidation incubated for 20 mins followed by 10 fold compound dilution by SDS-PAGE analysis
[11] = tested on: Staphylococcus aureus; assay: Antibacterial activity against Staphylococcus aureus subsp. aureus str. Newman assessed as reduction in bacterial growth incubated for 24 hrs; format: functional
Procedure, shortened: (§3)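 Overnight culture diluted 1:1000 in TSB, grown to A600 0.6-0.8, then diluted 1:400 in TSB. Aliquots incubated with the compound at a range of concentrations. A600 read every 1 hr for 24 hr to build growth curves. Technical triplicates per point; three independent experiments.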

[12] = tested on: Sortase A (Staphylococcus aureus), Q9S446 [UNDEFINED MUTATION]; assay: Covalent binding affinity to Staphylococcus aureus SrtA delta N24 mutant assessed as induction of m/z shift incubated for 12 hrs by ESI-LC/MS analysis
Procedure, shortened: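 His-tagged SrtAΔN24 preincubated 12 hr with or without a 10-fold excess of compound. Diluted in 50% acetonitrile / 0.2% formic acid, run on a C8 column with a 10–90% acetonitrile gradient over 11 min, then ESI-TOF MS. MTSET served as the covalent reference.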

[13] = Cmax in mouse at 10 mg/kg, ip administered as single dose; format: ADME, organism-based; design: dose 10 mg/kg, route intraperitoneal; settings: in vivo
[14] = tested on: Sortase A (Staphylococcus aureus), Q9S446 [UNDEFINED MUTATION]; assay: Inhibition of SrtA delta N24 mutant in Staphylococcus aureus subsp. aureus str. Newman reduction in abundance of anchored SpA at 50 to 200 uM by Western blot analysis
Procedure, shortened: (§4)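 Newman was diluted 1:1000 and grown at 37 °C with inhibitor to A600 3.0. Cells were PBS-washed and digested with lysozyme for 30 min at 37 °C. Protoplasts were removed and the supernatant (cell wall fraction) was separated by SDS-PAGE and immunoblotted for SpA, with ClpP as the loading control. Three independent experiments.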

[15] = tested on: Staphylococcus aureus; assay: Antibacterial activity against Staphylococcus aureus subsp. aureus USA300 infected in BALB/c mouse model of systemic infection assessed as prolongation of time to death at 40 mg/kg/day, ip for 10 days; format: functional, organism-based
Procedure, shortened: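 BALB/c females, 6 weeks old, n = 10. USA300 grown 3 hr at 37 °C from a 1:1,000 dilution of overnight culture, washed, suspended in PBS. Compound suspended in ddH2O with 4% Tween 80 and 4% DMSO, given i.p. at 40 mg/kg every 24 hr; saline placebo. Mice challenged periorbitally 4 hr after the first dose. Survival followed over 10 days.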

[16] = tested on: Staphylococcus aureus; assay: Effect on cell growth of Staphylococcus aureus subsp. aureus USA300 at 150 ug/ml; format: organism-based; procedure, shortened: as §3
[17] = tested on: Staphylococcus aureus; assay: Antibiofilm activity against Staphylococcus aureus subsp. aureus USA300 assessed as reduction in biofilm formation at 25 to 100 uM incubated for 18 hrs by Crystal violet staining assay; format: functional, organism-based; procedure, shortened: as §1
[18] = tested on: Staphylococcus aureus; assay: Antibacterial activity against Staphylococcus aureus subsp. aureus USA300 infected in BALB/c mouse model of systemic infection assessed as mouse survival at 40 mg/kg/day, ip for 10 days; format: functional; settings: 240 h
Procedure, shortened: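 BALB/c females, 6 weeks old, n = 10. Drug suspended in ddH2O with 4% Tween 80 and 4% DMSO, given i.p. at 40 mg/kg every 24 hr. Saline was the placebo. Challenge by periorbital injection of USA300 4 hr after the first dose, about 1 × 10^8 CFU (lethal). Survival was followed for 10 days.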

[19] = tested on: Staphylococcus aureus; assay: Antibacterial activity against Staphylococcus aureus subsp. aureus str. Newman assessed as reduction in bacterial growth at 200 uM incubated for 24 hrs; format: functional, organism-based; procedure, shortened: as §3
[20] = tested on: Sortase A (Staphylococcus aureus), Q9S446 [UNDEFINED MUTATION]; assay: Inhibition of SrtA delta N24 mutant in Staphylococcus aureus subsp. aureus str. Newman reduction in abundance of anchored SpA by Western blot analysis; procedure, shortened: as §4
[21] = tested on: Sortase A (Staphylococcus aureus), Q9S446 [UNDEFINED MUTATION]; assay: Covalent inhibition of Staphylococcus aureus SrtA delta N24 mutant expressed in Escherichia coli BL21 (DE3) assessed as reduction in IsdA (64 to 323 residues) transpeptidation incubated for 20 mins followed by 10 fold compound dilution by SDS-PAGE analysis
[22] = tested on: Sortase A (Staphylococcus aureus), Q9S446 [UNDEFINED MUTATION]; assay: Inhibition of SrtA delta N24 mutant in Staphylococcus aureus subsp. aureus str. Newman reduction in abundance of anchored SpA at 100 uM by FITC-labeled human IgG fluorescence based assay; procedure, shortened: as §2

Question: Which solubility [1] does the source give for `Cc1noc(C)c1-n1sc(=O)n(Cc2ccccc2)c1=O` here?
Answer: 0.144 mg/mL

Question: And the IC50 [2]?
Answer: 4.6 µM

Question: What about the inhibition [3] of the same molecule?
Answer: Active

Question: And the Activity [4]?
Answer: Dose-dependent effect

Question: And the Activity [5]?
Answer: inactive

Question: And the IC50 [6]?
Answer: 0.8 µM

Question: And the Activity [7]?
Answer: Active

Question: And the inhibition [8]?
Answer: Dose-dependent effect

Question: What about the TDI [9] of the same molecule?
Answer: inactive

Question: And the inhibition [10]?
Answer: Active

Question: What about the MIC [11] of the same molecule?
Answer: > 100 mg/L

Question: And the Activity [12]?
Answer: inactive

Question: With `O=c1sn(-c2cccc3ccccc23)c(=O)n1Cc1ccccc1` [TIDEGLUSIB] as the molecule, how does the solubility [1] read?
Answer: 0.011 mg/mL

Question: And the IC50 [2]?
Answer: 5.9 µM

Question: What about the Cmax [13] of the same molecule?
Answer: 0.137 µg/mL

Question: And the inhibition [14]?
Answer: Active

Question: What about the inhibition [3] of the same molecule?
Answer: Active

Question: And the Activity [15]?
Answer: Active

Question: What about the Activity [5] of the same molecule?
Answer: inactive

Question: And the Activity [16]?
Answer: Non-Toxic

Question: And the IC50 [6]?
Answer: 0.6 µM

Question: What about the Activity [7] of the same molecule?
Answer: Active

Question: What about the inhibition [8] of the same molecule?
Answer: Dose-dependent effect

Question: And the TDI [9]?
Answer: inactive

Question: And the inhibition [10]?
Answer: Active

Question: And the MIC [11]?
Answer: > 100 mg/L

Question: And the Activity [17]?
Answer: Active

Question: What about the survival at 40 mg/kg/day [18] of the same molecule?
Answer: 40%

Question: What about the inhibition [19] of the same molecule?
Answer: Active

Question: What about the Activity [12] of the same molecule?
Answer: inactive

Question: Which inhibition [20] does the source give for `C[N+](C)(C)CCSS(C)(=O)=O` here?
Answer: Active

Question: And the inhibition [8]?
Answer: Active

Question: What about the inhibition [21] of the same molecule?
Answer: Active

Question: What about the Activity [12] of the same molecule?
Answer: 120 Da

Question: With `CCCNC1=C(c2ccccc2)C(=O)C2C(/C=C/S(=O)(=O)c3ccccc3)=CC=CC2C1=O` (stereo unspecified) as the molecule, how does the inhibition [22] read?
Answer: inactive

Question: With `O=c1sn(-c2cccc3ccccc23)c(=O)n1CCc1ccccc1` as the molecule, how does the IC50 [2] read?
Answer: 27.5 µM

Question: What about the IC50 [6] of the same molecule?
Answer: 0.6 µM

Question: And the MIC [11]?
Answer: > 100 mg/L

Question: Which IC50 [2] does the source give for `Cc1noc(C)c1-n1sc(=O)n(Cc2ccccc2Cl)c1=O` here?
Answer: 3.7 µM

Question: What about the IC50 [6] of the same molecule?
Answer: 0.6 µM

Question: And the MIC [11]?
Answer: > 100 mg/L

Question: For `O=c1sn(CCc2ccccc2)c(=O)n1C1CCCCC1`, which IC50 [2] is on record?
Answer: > 50 µM

Question: And the IC50 [6]?
Answer: > 100 µM

Question: What about the MIC [11] of the same molecule?
Answer: 12.5 mg/L (≈ 41.1 µM)

Question: For `CCCCn1c(=O)sn(-c2cccc3ccccc23)c1=O`, which IC50 [2] is on record?
Answer: 12.6 µM

Question: And the IC50 [6]?
Answer: 0.9 µM

Question: What about the MIC [11] of the same molecule?
Answer: 100 mg/L (≈ 333 µM)

Question: With `CC(C)n1c(=O)sn(Cc2ccccc2)c1=O` as the molecule, how does the IC50 [2] read?
Answer: > 50 µM

Question: What about the IC50 [6] of the same molecule?
Answer: > 100 µM

Question: And the MIC [11]?
Answer: 6.2 mg/L (≈ 24.8 µM)

Question: Which IC50 [2] does the source give for `O=c1sn(Cc2ccccc2)c(=O)n1CCCl` here?
Answer: 16.7 µM

Question: What about the IC50 [6] of the same molecule?
Answer: 2 µM

Question: And the MIC [11]?
Answer: 25 mg/L (≈ 92.3 µM)

Question: Which results are given for `Cc1noc(C)c1-n1sc(=O)n(Cc2ccc(Cl)c(Cl)c2)c1=O`?
Answer: IC50 [2]: 3.4 µM; IC50 [6]: 0.9 µM; MIC [11]: > 100 mg/L
